Bioassay records (PubChem)
CAL PDZ FP-1 = untagged CAL PDZ binding inhibitors, primary screen, biochemical, fluorescence polarization, HTS; inhibition, % at 24.9 µM; purified CAL PDZ, TMR-peptide fluorescence polarization, 1 h; hit rate 0.92% among 300,000; Golgi-associated PDZ and coiled-coil motif-containing protein (Homo sapiens), Q9HD26;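 active means mean inhibition of at least 30% with at least half of replicates also reaching 30%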;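 further: 0% = DMSO neutral control and 100% = excess unlabeled competitor peptide PRC23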
SR-BI uptake up = activators of SR-BI mediated DiI-HDL uptake, primary screen, ldlA[mSR-BI] CHO cells, DiI fluorescence; activation, % at 12.5 µM; AID 504775, 2011; hit rate 0.096% among 320,000; 3 h; 100 = double the neutral-control signal;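 active means mean replicate activation of at least 60% and every replicate at or above 60%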;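 further: 0% = median plate neutral-control signal and 100% = twice that signal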
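Test system: SR-BI-overexpressing, LDLR-lacking CHO cells; Medium: Ham's F12 with 0.5% BSA, HEPES 25 mM, pH 7.4; Schedule: 3 h, 37 °C; Technique: bottom-read fluorescence, 550/595 nm.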
CAL PDZ FP-2 = CAL PDZ peptide-binding inhibitors, primary screen, biochemical, fluorescence polarization, Cer-tagged CAL PDZ, HTS; inhibition, % at 20 µM; AID 504414, 2011; Golgi-associated PDZ and coiled-coil motif-containing protein (Homo sapiens), Q9HD26; hit rate 0.02% among 330,000; purified CAL PDZ, TMR-peptide fluorescence polarization, 1 h;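 active means highest replicate inhibition of at least 40%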;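 further: plate controls were DMSO neutral control wells for no effect and unlabeled competitor peptide control wells for full effect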
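Control set: unlabelled peptide and DMSO controls / Material: purified CerCALP PDZ construct / Timing: 1 h incubation at room temperature before polarization reading / Doses: 20 µM, one dose / Detection: fluorescence polarization (mP)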
ATG4B inhibitor = ATG4B protease inhibitors, primary screen, biochemical, fluorescence, uHTS. Cysteine protease ATG4B (Homo sapiens), Q9Y4P1. ATG4B cleavage of LC3-PLA2, NBD-HPC fluorescence, 1 h. inhibition, % at 8.33 µM. hit rate 0.51% among 340,000; in the data active means inhibition above about 40%
SR-BI HDL uptake = inhibitors of SR-BI mediated HDL lipid uptake, primary screen, ldlA[mSR-BI] cells, fluorescence, single point; Scavenger receptor class B member 1 (Mus musculus), Q61009; ldlA[mSR-BI] CHO cells, DiI-HDL uptake fluorescence, 3 h; inhibition, % at 12.5 µM; hit rate 0.96% among 320,000;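 active means mean replicate inhibition of at least 70% and a set share of replicates each scoring 70 or more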;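 further: 0% = median of neutral control wells and 100% = median of positive control wells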
Target sequence (Q61009 whole entry, looked up): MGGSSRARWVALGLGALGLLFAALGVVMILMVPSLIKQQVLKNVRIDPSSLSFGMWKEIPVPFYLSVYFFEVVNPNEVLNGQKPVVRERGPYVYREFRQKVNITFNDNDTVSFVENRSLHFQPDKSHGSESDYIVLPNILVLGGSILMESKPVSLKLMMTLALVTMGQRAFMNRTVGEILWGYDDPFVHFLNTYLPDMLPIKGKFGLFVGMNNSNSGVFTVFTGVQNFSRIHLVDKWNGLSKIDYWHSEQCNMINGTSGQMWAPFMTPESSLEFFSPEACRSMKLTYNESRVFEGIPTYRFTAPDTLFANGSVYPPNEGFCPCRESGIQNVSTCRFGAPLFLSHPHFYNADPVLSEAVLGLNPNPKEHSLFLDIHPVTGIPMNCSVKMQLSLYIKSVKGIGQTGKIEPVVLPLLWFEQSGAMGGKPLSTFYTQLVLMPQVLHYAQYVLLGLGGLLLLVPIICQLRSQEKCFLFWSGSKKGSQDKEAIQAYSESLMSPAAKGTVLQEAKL
An asterisk follows results filed as active; u = inconclusive; x = no result shown; ! = not active in a repeat. Compounds with a hit are over-represented: about 2.3% of the library has one in this group of screens.

SMILES | CAL PDZ FP-1 | SR-BI uptake up | CAL PDZ FP-2 | ATG4B inhibitor | SR-BI HDL uptake
CCCCCCC(=O)Nc1ccc(C(=O)N/N=C/c2cccnc2)cc1 | 0.5 | -76.1 | -1.2 | -32.3 | u
Cc1cc(C(=O)NNC(=O)CCCOc2ccccc2)c(C)o1 | -3.2 | 15.6 | -2.4 | 3.1 | -15.6
c1cc2c(cc1Nc1nc(-c3ccc4c(c3)OCO4)cs1)OCCO2 | -3.2 | 4.1 | x | 4.3 | -4.1
CCCCN(CC)CCNC(=O)c1cc2c(=O)[nH]c3ccccc3c2s1 | -0.2 | -87.8 | -1.4 | 8.9 | 87.8*
C=CC[n+]1c(/C=C2\C=Cc3cc(C)ccc3N2CC)ccc2ccccc21 | -3.7 | -79.7 | -0.6 | 9.3 | 79.7*
O=[N+]([O-])c1cccc(-c2c[n+]3c(n2-c2ccccc2)SCC3)c1 | 48.1* | 12.5 | -1.3 | -9.4 | -12.5
NC(=O)C1CCN(C2=C(NS(=O)(=O)c3ccccc3)C(=O)c3ccccc3C2=O)CC1 | 0.2 | x | -1.9 | 8.7 | x
Cc1ccc(OC(C)C(=O)N(C)Cc2ccccc2)c([N+](=O)[O-])n1 (configuration not stated) | x | x | -0.3 | 6.7 | -19.2
COc1ccc(-c2cc(C(=O)Nc3c(C)n(C)n(-c4ccccc4)c3=O)no2)cc1 | 3.0 | x | -1.7 | 6.9 | x
Cc1cc(F)ccc1S(=O)(=O)N1CCCOC1CNC(=O)C(=O)NCCCN1CCOCC1 (configuration not stated) | -7.0 | 22.5 | -10.5 | 3.4 | -22.5
O=C(CCCN1C(=O)/C(=C/c2ccccc2)SC1=S)Nc1ccccc1O | -2.6 | 0.6 | -0.8 | 13.9 | -0.6
O=C1CS/C(=N/N=C/c2ccccc2)N1c1ccc(O)cc1 | 79.4* | -14.5 | x | -9.5 | 14.5
CC(C)(C)c1ccc(C(=O)NCC(=O)NNC(=O)c2ccccc2O)cc1 | -5.4 | -90.0 | -1.5 | 5.0 | 90.0*
CC1=C(C(=O)OCC2CCCO2)C(c2ccc(C)cc2)C2=C(CC(C)(C)CC2=O)N1 (configuration not stated) | -1.1 | 17.7 | -1.0 | -7.3 | -17.7
NCC(=O)Nc1ccc(Cl)cc1C(=O)c1ccc[nH]1 | -2.5 | 17.8 | -1.5 | 4.9 | -17.8
COc1ccc(/C=C2\Sc3ccc(C(=O)NCc4cccnc4)cc3N(C)C2=O)cc1OC | -0.9 | -73.9 | -1.4 | -13.5 | 73.9*
NC(=NCCCCCCN=C(N)/N=C(\N)Nc1ccc(Cl)cc1)/N=C(\N)Nc1ccc(Cl)cc1 | -10.3 | 92.1*! | -5.3 | 16.3 | -92.1
Cc1cc(=O)oc(C)c1C(=O)NCCc1ccc(F)cc1 | 38.9* | 11.1 | x | -1.9 | -11.1
CS(=O)(=O)c1sc2nc(-c3cccs3)cc(-c3ccccc3)c2c1N | -3.1 | -65.7 | -4.6 | 24.4 | 65.7
Cc1ccccc1Cn1cc(NC(=O)c2nn(C)cc2Cl)cn1 | x | 1.9 | -1.2 | 4.1 | -1.9
COc1ccc(S(=O)(=O)N(C)CC(=O)NCCCN2CCOCC2)cc1C | x | -1.5 | 0.7 | -0.3 | 1.5
CCN(C(=O)CN1C(=O)/C(=C/c2ccccc2F)SC1=S)C1CCS(=O)(=O)C1 (configuration not stated) | 75.3* | -6.9 | 0.1 | -9.1 | 6.9
CCCc1c(C(=O)N/N=C/c2ccc(OCc3ccccc3)c(OC)c2)nnn1-c1nonc1N | -0.8 | -75.8 | -0.9 | 4.4 | 75.8*
O=C1CC(NNc2ccccc2)C(=O)N1c1ccc(N2CCCCC2)cc1 (configuration not stated) | 0.2 | -13.3 | -2.4 | -11.5 | 13.3
Cc1onc(-c2ccccc2Cl)c1C(=O)NNC(=O)c1ccccc1F | -1.9 | 10.9 | 0.3 | -4.8 | -10.9
SMILES | CAL PDZ FP-1 | SR-BI uptake up | CAL PDZ FP-2 | ATG4B inhibitor | SR-BI HDL uptake
Cc1ccc(N=Nc2c(N)n[nH]c2N)cc1 | -4.1 | 12.9 | 0.9 | 0.9 | -12.9
COc1ccccc1N1CCN(S(=O)(=O)c2ccc3c(c2)NC(=O)C(C)S3)CC1 (configuration not stated) | 113.7* | -0.9 | -0.5 | -4.5 | 0.9
Cc1ccc2nsnc2c1NC(=O)COc1ccccc1F | 0.4 | 0.8 | -2.8 | -0.4 | -0.8
CC(Oc1ccc(F)cc1)C(=O)Nc1ccccc1C(=O)N1CCCCC1 (configuration not stated) | 20.5 | 4.2 | -1.2 | 0.8 | -4.2
CC(=O)c1ccc(N2CCN(S(=O)(=O)c3c(C(=O)N4CCCC4)c(C)n(C)c3C)CC2)cc1 | 80.2* | 6.6 | -1.1 | -6.9 | -6.6
COc1ccc(C2=Nn3c(nnc3C(F)(F)F)SC2)cc1 | -3.6 | -30.4 | -0.3 | 3.5 | 30.4
C[C@@H]1CN([C@@H](C)CO)C(=O)Cc2cc(NC(=O)Nc3ccc(F)cc3)ccc2O[C@@H]1CN(C)Cc1ccc(Cl)c(Cl)c1 | -3.5 | 92.6* | -1.7 | -2.4 | -92.6
CN(C)C1=NCCN1CCc1ccccc1 | -3.1 | -7.2 | -0.4 | 15.6 | 7.2
COc1ccc(Oc2ccc(/C=C/C(=O)c3ccc(O)cc3)cc2[N+](=O)[O-])cc1 | 61.0* | -22.4 | 0.2 | -4.7 | 22.4
COc1cccc(CNC(=O)C(C)n2ccc3cc(S(=O)(=O)N4CCCC4)ccc32)c1 (configuration not stated) | 42.0* | -3.7 | -1.3 | 1.5 | 3.7
COc1cccc(Nc2nc(-c3ccc4c(c3)OCCO4)cs2)c1 | -3.3 | -91.4 | -1.6 | -1.6 | 91.4*
CC1CCN(C(=O)c2ccc3ccccc3c2)CC1 | -1.9 | 12.0 | 2.4 | 0.7 | -12.0
c1ccc(-c2csc(Nc3nc(N4CCOCC4)nc(N4CCOCC4)n3)n2)cc1 | 49.4* | -54.2 | 0.2 | -12.5 | 54.2
O=C(NC1c2ccccc2Oc2ccccc21)c1ccc([N+](=O)[O-])cc1 | -1.1 | 16.0 | -1.2 | 5.0 | -16.0
O=C(Nc1ncc(Cc2cc(Cl)ccc2Cl)s1)c1ccc([N+](=O)[O-])cc1 | 1.9 | -81.5 | -0.9 | 0.0 | 81.5*
Nc1nc(NCCOCCO)nc(NCC2CCCO2)c1[N+](=O)[O-] (configuration not stated) | -3.3 | -0.2 | 0.4 | 2.5 | 0.2
COc1ccc(C(=O)Nc2ccc(NC(=O)c3ccco3)c(Cl)c2)cc1OC | -1.6 | -74.6 | -0.3 | -12.2 | 74.6*
Cc1c(NC(=O)c2cc3nc(-c4ccc(Cl)cc4)cc(C(F)(F)F)n3n2)c(=O)n(-c2ccccc2)n1C | 4.7 | -70.0 | -1.8 | 1.6 | 70.0*
Cc1ccc(-n2c(SCC(=O)Nc3ccc(N4CCOCC4)cc3)nc3ccccc3c2=O)cc1 | 5.7 | 10.5 | -0.2 | 6.6 | -10.5
CCOc1ccc(C(=O)Nc2c3c(nn2C(C)(C)C)CSC3)cc1OCC | 5.7 | -75.3 | x | 11.0 | 75.3*
COc1ccc(C(CC(=O)O)NC(=O)c2cccs2)cc1 (configuration not stated) | x | 11.9 | -0.5 | 2.9 | -11.9
Cc1ccc2c(c1)C(c1ccccc1)N(C(=O)c1ccccc1[N+](=O)[O-])CC(=O)N2 (configuration not stated) | 70.5* | 20.3 | -0.3 | -10.0 | -20.4
